This passage reports MIC results from ChEMBL document CHEMBL1142890, “Structure-antibacterial activity of arylcarbonyl- and arylsulfonyl-piperazine 5-triazolylmethyl oxazolidinones” (2007).

In assay [1] the test system is Staphylococcus aureus. The assay can be described thus: Antimicrobial activity against Staphylococcus aureus ATCC 25923 by agar dilution method. (In agar dilution the substance is mixed into plates at graded concentrations.)
The test system of another assay is Streptococcus pneumoniae. The assay can be described thus: Antimicrobial activity against Streptococcus pneumoniae by agar dilution method. The assay is classed as functional. Summed up:
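Agar dilution per CLSI on Mueller–Hinton agar holding drug dilutions from 0.12 to 8 µg/ml. Staphylococci and enterococci tested on plain MH agar, S. pneumoniae on MH agar with 5% sheep blood. Test compounds dissolved in 20% water in DMSO. Inoculum 10⁷ CFU/ml, incubated 35 °C for 18 h. MIC was the lowest concentration giving complete growth inhibition.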

Assay [2] deals with Staphylococcus aureus. The assay can be described thus: Antimicrobial activity against methicillin-susceptible Staphylococcus aureus by agar dilution method. The assay is classed as functional. Summed up:
(§1)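 Agar dilution per CLSI on Mueller-Hinton agar, test agents at 0.12 to 8 µg/ml; test compounds dissolved in 20% water in DMSO, linezolid in 40% water in ethanol, vancomycin in water. Clinical isolates inoculated at final 10^7 CFU/ml, incubated 35 °C for 18 h. MIC = lowest concentration completely inhibiting growth; reported as range across isolates.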

The subject of the next assay is Escherichia coli. Put plainly: Antimicrobial activity against Escherichia coli ATCC 25922. In kind it is functional.
In assay [3] the test system is Staphylococcus aureus. Put plainly: Antimicrobial activity against methicillin-resistant Staphylococcus aureus by agar dilution method. In kind it is functional. The essentials: as §1
A further assay deals with Haemophilus influenzae. Put plainly: Antimicrobial activity against Haemophilus influenzae. The assay is classed as functional.
Assay [4] deals with Staphylococcus aureus. The assay can be described thus: Antimicrobial activity against Staphylococcus aureus ATCC 25922 in presence of 50% human plasma […]. The assay is classed as functional. As to conditions: ATCC 25923, Plasma, in the assay text read “ATCC 25923” for “ATCC 25922”. The essentials:
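S. aureus ATCC 25923 tested in Mueller–Hinton broth supplemented with 50% human plasma. Test compounds dissolved in 20% water in DMSO. Inoculum 10⁷ CFU/ml, incubated 35 °C for 18 h. MIC was the lowest concentration completely inhibiting growth.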

The test system of assay [5] is Enterococcus. Put plainly: Antimicrobial activity against vancomycin-resistant Enterococcus by agar dilution method. In kind it is functional. Summed up: as §1
For assay [6], the system named is Staphylococcus. Put plainly: Antimicrobial activity against methicillin-susceptible coagulase-negative staphylococcus by agar dilution method. The assay is classed as functional. Summed up: as §1
Assay [7] has as its system Enterococcus. The assay can be described thus: Antimicrobial activity against vancomycin-sensitive Enterococcus by agar dilution method. In kind it is functional. The essentials: as §1
Assay [8] has as its system Staphylococcus. Put plainly: Antimicrobial activity against methicillin-resistant coagulase-negative Staphylococcus by agar dilution method. In kind it is functional. The essentials:
as §1

The next assay concerns Moraxella catarrhalis. The assay can be described thus: Antimicrobial activity against Moraxella catarrhalis. The assay is classed as functional.

SMILES strings stand for the structures. Converted amounts (≈) assume the structure as drawn.

For the compound `O=C1O[C@@H](Cn2ccnn2)CN1c1ccc(N2CCN(S(=O)(=O)c3cccs3)CC2)c(F)c1`, the MIC is 1 µg/mL (≈ 2.03 µM) in the assay with Staphylococcus aureus [1]; 1 µg/mL (≈ 2.03 µM) against Streptococcus pneumoniae; 0.5 µg/mL (≈ 1.02 µM) in the assay with Staphylococcus aureus [2]; at least 8 µg/mL against Escherichia coli; 0.5 µg/mL (≈ 1.02 µM) in the assay with Staphylococcus aureus [3]; at least 8 µg/mL against Haemophilus influenzae. The MIC is over 8 µg/mL in the assay on Staphylococcus aureus [4]; 0.5 µg/mL (≈ 1.02 µM) against Enterococcus [5]; 0.5 µg/mL (≈ 1.02 µM) in the assay with Staphylococcus [6]; 0.5 µg/mL (≈ 1.02 µM) in the assay with Enterococcus [7]; 0.5 µg/mL (≈ 1.02 µM) in the assay on Staphylococcus [8]; at least 8 µg/mL with Moraxella catarrhalis.
Regarding `O=C(c1ccccc1Cl)N1CCN(c2ccc(N3C[C@H](Cn4ccnn4)OC3=O)cc2F)CC1`, the MIC was 1 µg/mL (≈ 2.06 µM) in the assay with Staphylococcus aureus [1]; 4 µg/mL (≈ 8.25 µM) against Streptococcus pneumoniae; 0.5 µg/mL (≈ 1.03 µM) with Staphylococcus aureus [2]; at least 8 µg/mL in the assay with Escherichia coli; 0.5 µg/mL (≈ 1.03 µM) with Staphylococcus aureus [3]; at least 8 µg/mL with Haemophilus influenzae. The MIC in the assay on Staphylococcus aureus [4] was 8 µg/mL; in the assay with Enterococcus [5], 0.5 µg/mL (≈ 1.03 µM); against Staphylococcus [6], 0.5 µg/mL (≈ 1.03 µM); against Enterococcus [7], 0.5 µg/mL (≈ 1.03 µM); in the assay with Staphylococcus [8] it was 0.5 µg/mL (≈ 1.03 µM); against Moraxella catarrhalis it was at least 8 µg/mL.
Consider `O=C(c1ccc(Cl)cc1)N1CCN(c2ccc(N3C[C@H](Cn4ccnn4)OC3=O)cc2F)CC1`, for which the MIC in the assay on Staphylococcus aureus [1] is 0.5 µg/mL (≈ 1.03 µM); with Streptococcus pneumoniae, 1 µg/mL (≈ 2.06 µM); with Staphylococcus aureus [2] it was 0.25 µg/mL (≈ 0.516 µM); against Escherichia coli, at least 8 µg/mL; against Staphylococcus aureus [3] it was 0.25 µg/mL (≈ 0.516 µM); against Haemophilus influenzae, at least 8 µg/mL. Also, the MIC with Staphylococcus aureus [4] is 8 µg/mL; with Enterococcus [5], 0.5 µg/mL (≈ 1.03 µM); in the assay on Staphylococcus [6], 0.12 µg/mL (≈ 0.247 µM); against Enterococcus [7] it was 0.5 µg/mL (≈ 1.03 µM); against Staphylococcus [8], 0.12 µg/mL (≈ 0.247 µM); against Moraxella catarrhalis, at least 8 µg/mL.
Consider `O=C1O[C@@H](Cn2ccnn2)CN1c1ccc(N2CCN(S(=O)(=O)c3ccccc3)CC2)c(F)c1`, for which the MIC against Staphylococcus aureus [1] is 2 µg/mL (≈ 4.11 µM); in the assay with Streptococcus pneumoniae, 1 µg/mL (≈ 2.06 µM); in the assay on Staphylococcus aureus [2], 0.5 µg/mL (≈ 1.03 µM); in the assay with Escherichia coli it was at least 8 µg/mL; against Staphylococcus aureus [3] it was 0.5 µg/mL (≈ 1.03 µM); in the assay on Haemophilus influenzae, at least 8 µg/mL. The MIC in the assay with Staphylococcus aureus [4] is 8 µg/mL; against Enterococcus [5], 0.5 µg/mL (≈ 1.03 µM); with Staphylococcus [6] it was 0.5 µg/mL (≈ 1.03 µM); against Enterococcus [7], 2 µg/mL (≈ 4.11 µM); in the assay on Staphylococcus [8] it was 0.5 µg/mL (≈ 1.03 µM); in the assay with Moraxella catarrhalis it was at least 8 µg/mL.
Turning to `O=C(Cc1ccccc1)N1CCN(c2ccc(N3C[C@H](Cn4ccnn4)OC3=O)cc2F)CC1`, the MIC with Staphylococcus aureus [1] is 2 µg/mL (≈ 4.31 µM); against Streptococcus pneumoniae, 0.5 µg/mL (≈ 1.08 µM); in the assay with Staphylococcus aureus [2], 0.5 µg/mL (≈ 1.08 µM); against Escherichia coli, at least 8 µg/mL; in the assay with Staphylococcus aureus [3], 0.5 µg/mL (≈ 1.08 µM); with Haemophilus influenzae it was at least 8 µg/mL. Also, the MIC was 4 µg/mL in the assay on Staphylococcus aureus [4]; 1 µg/mL (≈ 2.15 µM) in the assay with Enterococcus [5]; 0.5 µg/mL (≈ 1.08 µM) in the assay on Staphylococcus [6]; 0.5 µg/mL (≈ 1.08 µM) against Enterococcus [7]; 0.5 µg/mL (≈ 1.08 µM) in the assay with Staphylococcus [8]; at least 8 µg/mL in the assay on Moraxella catarrhalis.
